Screening results (PubChem BioAssay)
LANA-H2A inh = blockers of LANA interaction with H2A/H2B – biochemical, FP readout, HTS, primary screen | Protein LANA1 (Human herpesvirus 8 type P (isolate GK18)), Q9QR71 | cell-free LANA-H2A/H2B peptide, fluorescence polarization | inhibition, % (no concentration beside the values) | hit rate 0.6% among 320,000; in the data active = inhibition mostly above about 10%, no sharp cut-off; inactive = mostly below about 6.7%
HDAC3 inhib = HDAC3 deacetylase inhibitors, primary screen, biochemical, fluorescence, cell-free homogeneous | Histone deacetylase 3 (Homo sapiens), O15379 | recombinant HDAC3, fluorogenic peptide/trypsin coupled | inhibition, % at 8.3 µM | hit rate 0.15% among 320,000 | AID 2718, 2010; in the data active = inhibition above about 26%, passing the limit was not always enough; inconclusive = no clear call, values can overlap the other calls
Runt-SMMHC FRET = inhibitors of RUNX1 Runt–CBFb-SMMHC binding, primary screen, biochemical, FRET, Cerulean-Runt, Venus-CBFb-SMMHC, uHTS; Runt-related transcription factor 1 (Homo sapiens) + Core-binding factor subunit beta …; Cerulean-Runt/Venus-CBFb-SMMHC FRET ratio 530/480, 1 h; hit rate 0.74% among 220,000; AID 1434, 2008; inhibition, % at 20 µM;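 active = mean inhibition across duplicate retests at 20 µM reaching about 50%, limit read from the data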;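 also: inhibitors lower the FRET ratio by blocking Runt binding to CBFb-SMMHC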
CaV13 FRET inh = Primary screen for inhibitors of IQ motif and Ca2+-dependent inactivation inhibitor domain binding in CACNA1D, Förster resonance energy transfer in living cells, … | HEK cells, CFP/YFP FRET ICDI-IQ, plate reader, 10 min; percent FRET-ratio fall versus neutral wells | inhibition, % at 12.3 µM | hit rate 0.098% among 340,000 | AID 743397;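 active = mean replicate inhibition of at least 30% and at least 1% of replicates passing that level; inconclusive = only one of the two criteria is met; inactive = neither criterion is met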
RanGTP-Imp inh = inhibitors of RanGTP-importin-beta interaction, primary screen, biochemical, FRET, CFP-Ran, YFP-importin-beta, homogeneous; AID 2216, 2009; cell-free CFP-Ran/YFP-importin-beta FRET ratio; Ran GTPase (GTP-bound) - importin-beta complex; hit rate 1.1% among 300,000; inhibition, % (no concentration beside the values);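 active = more than half of the replicate wells show a fall in the fluorescence ratio signal beyond about 16%, limit read from the data, passing the limit was not always enough; inconclusive = exactly half of the replicate wells pass the set limit; inactive = fewer than half of replicates pass the limit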
Runt-CBFb FRET = inhibitors of RUNX1 Runt–CBFb binding, primary screen, biochemical, FRET, Cerulean-Runt, Venus-CBFb, uHTS. inhibition, % at 20 µM. Runt-related transcription factor 1 (Homo sapiens) + Core-binding factor subunit beta …. hit rate 0.46% among 220,000. Cerulean-Runt/Venus-CBFb FRET ratio 530/480, 1 h. AID 1496, 2009;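 active = inhibition over about 50% at 20 µM in the single-dose screen, limit read from the data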
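Buffer or medium: Tris pH 7.5 buffer with BSA. Assay system: Cerulean-labeled Runt domain protein. Amount: each fluorescent fusion protein 100 nM. Read-out basis: loss of energy transfer signal. Incubation: 1 h compound exposure, room temperature. Probe or stimulus: Venus-CBFb binding partner, 100 nM. Detection: FRET, excitation 422 nm, emission at 530 and 480 nm.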
A number is an active result. The list is not random: actives were taken first. Their share in the collection is about 1.9%.

What do the screens show for `O=C(NCc1ccc2c(c1)OCO2)c1cnc2ccccn2c1=O`?
LANA-H2A inh: inactive; HDAC3 inhib: inactive; Runt-SMMHC FRET: inactive; CaV13 FRET inh: inactive; RanGTP-Imp inh: inactive; Runt-CBFb FRET: inactive

How did O=S(=O)(CCN1CCOCC1)c1ccc(Oc2ccc(S(=O)(=O)CCN3CCOCC3)cc2)cc1 do in these assays?
LANA-H2A inh: inactive; HDAC3 inhib: inactive; CaV13 FRET inh: inactive; RanGTP-Imp inh: inactive

What do the screens show for `CCN(C(=O)c1cc2c(=O)n3ccccc3nc2n1CCCOC)C1CCCCC1`?
LANA-H2A inh: inactive; HDAC3 inhib: inactive; CaV13 FRET inh: inactive; RanGTP-Imp inh: inactive

What do the screens show for `COCCn1c(-c2ccc(NC(C)=O)cc2)nc2c1c(=O)[nH]c(=O)n2CC(C)C`?
LANA-H2A inh: 13; HDAC3 inhib: inactive; CaV13 FRET inh: inactive; RanGTP-Imp inh: inactive

What do the screens show for `Cc1c(C(=O)NCc2ccoc2)oc2ccc3c(c12)C(=O)CC(C)(C)O3`?
LANA-H2A inh: 29; HDAC3 inhib: inactive; Runt-SMMHC FRET: inactive; CaV13 FRET inh: inactive; RanGTP-Imp inh: inactive; Runt-CBFb FRET: inactive

What do the screens show for `CCn1c(C)c(C(C)=O)c(N2CCN(C(c3ccccc3)c3ccccc3)CC2)nc1=S`?
LANA-H2A inh: inactive; HDAC3 inhib: inactive; Runt-SMMHC FRET: inactive; CaV13 FRET inh: inactive; RanGTP-Imp inh: 57; Runt-CBFb FRET: inactive

Results for COc1ccc(N2CSC3=C(C#N)C(c4cc(OC)c(OC)cc4OC)CC(=O)N3C2)c(OC)c1 (stereo not given) ?
LANA-H2A inh: inactive; HDAC3 inhib: 38; Runt-SMMHC FRET: inactive; CaV13 FRET inh: inactive; RanGTP-Imp inh: inactive; Runt-CBFb FRET: inactive

What do the screens show for `CCOc1ccc(CCNC(=O)CCNC(=O)c2ccc(Br)cc2)cc1OCC`?
LANA-H2A inh: inactive; HDAC3 inhib: inactive; RanGTP-Imp inh: inactive

What do the screens show for `COc1cc2c3nnc(-c4ccccc4)c-3cn(Cc3ccc(F)cc3)c2cc1OC`?
LANA-H2A inh: inactive; HDAC3 inhib: inactive; Runt-SMMHC FRET: inactive; CaV13 FRET inh: inactive; RanGTP-Imp inh: 35; Runt-CBFb FRET: inactive

Results for O=C(/C=C/c1ccccc1)C1=C(O)C(=O)N(CCO)C1c1ccc2c(c1)OCO2 (stereo not given) ?
LANA-H2A inh: inactive; HDAC3 inhib: inactive; Runt-SMMHC FRET: inactive; CaV13 FRET inh: 34; RanGTP-Imp inh: inactive; Runt-CBFb FRET: inactive

How did Cc1cc(C)c2c(N)c(C(=O)Nc3ncc(C)s3)sc2n1 do in these assays?
LANA-H2A inh: inactive; HDAC3 inhib: inactive; Runt-SMMHC FRET: 95.4; CaV13 FRET inh: inactive; Runt-CBFb FRET: 65.1

How did CC1CCN(S(=O)(=O)c2ccc(C(=O)Nc3ncccc3O)cc2)CC1 do in these assays?
LANA-H2A inh: inactive; HDAC3 inhib: 64; CaV13 FRET inh: inactive; RanGTP-Imp inh: inactive

How did CC(=O)Nc1ccc(S(=O)(=O)Nc2nc3ccccc3nc2Sc2nncn2C)cc1 do in these assays?
LANA-H2A inh: inactive; HDAC3 inhib: inactive; Runt-SMMHC FRET: 72.4; CaV13 FRET inh: inactive; RanGTP-Imp inh: 36.4; Runt-CBFb FRET: inactive

What do the screens show for `COc1cccc(CN2C(=O)c3cccc(N)c3C2=O)c1`?
LANA-H2A inh: inactive; HDAC3 inhib: inactive; Runt-SMMHC FRET: 73; CaV13 FRET inh: inactive; RanGTP-Imp inh: inconclusive; Runt-CBFb FRET: inactive

What do the screens show for `O=C(Cn1cnc([N+](=O)[O-])c1)NCCc1ccccc1`?
LANA-H2A inh: inactive; HDAC3 inhib: inactive; CaV13 FRET inh: inactive; RanGTP-Imp inh: inactive

How did COC(=O)c1ccc(/C=N/NC(=O)C2CC(=O)N(c3ccc(F)cc3)C2)cc1 (stereo not given) do in these assays?
LANA-H2A inh: 13; HDAC3 inhib: inactive; CaV13 FRET inh: inactive; RanGTP-Imp inh: inactive

How did O=C(/C=C/Nc1ccc([N+](=O)[O-])cc1Br)c1cccc2ccccc12 do in these assays?
LANA-H2A inh: inactive; HDAC3 inhib: inactive; Runt-SMMHC FRET: inactive; CaV13 FRET inh: inactive; RanGTP-Imp inh: inactive; Runt-CBFb FRET: inactive

Results for COc1ccccc1N1CCN(c2cc(C)nc3nc(C)nn23)CC1 ?
LANA-H2A inh: inactive; HDAC3 inhib: inactive; Runt-SMMHC FRET: inactive; CaV13 FRET inh: inactive; RanGTP-Imp inh: inactive; Runt-CBFb FRET: inactive

What do the screens show for `CCOc1ccc2cc(C#N)c(SCC(=O)NC(C)CC)nc2c1` (stereo not given)?
LANA-H2A inh: 33.8; HDAC3 inhib: inactive; Runt-SMMHC FRET: inactive; RanGTP-Imp inh: inactive; Runt-CBFb FRET: inactive

Results for Cc1cccn2c(=O)c3cc(S(=O)(=O)c4ccc(Br)cc4)c(=N)n(C4CCCCC4)c3nc12 ?
LANA-H2A inh: inactive; HDAC3 inhib: inactive; CaV13 FRET inh: inactive; RanGTP-Imp inh: inactive

Results for COC(=O)c1c(NC(=O)Cc2ccccc2)sc2c1CCN(C(C)C)C2 ?
LANA-H2A inh: inactive; CaV13 FRET inh: inactive; RanGTP-Imp inh: inactive

Results for Cc1ccc2oc(-c3ccc(NC(=O)c4ccc5c(c4)OCO5)cc3)nc2c1 ?
LANA-H2A inh: inactive; HDAC3 inhib: inactive; Runt-SMMHC FRET: inactive; CaV13 FRET inh: inactive; RanGTP-Imp inh: inactive; Runt-CBFb FRET: 67.3

Results for O=C(Cn1c2ccccc2c2nc3n(c(=O)c21)CCCS3)Nc1ccccc1 ?
LANA-H2A inh: inactive; HDAC3 inhib: inactive; CaV13 FRET inh: inactive; RanGTP-Imp inh: inactive

Results for N#C/C(=C\c1ccc(N2CCOCC2)o1)C(=O)NCCc1ccccc1 ?
LANA-H2A inh: inactive; HDAC3 inhib: inactive; Runt-SMMHC FRET: 93.7; CaV13 FRET inh: active; RanGTP-Imp inh: 53.4; Runt-CBFb FRET: inactive

Results for CCN(C(=O)COC(=O)c1cc(Cl)ccc1OC)c1c(N)n(Cc2ccccc2)c(=O)[nH]c1=O ?
LANA-H2A inh: 38.8; HDAC3 inhib: inactive; CaV13 FRET inh: inactive

Results for CC(C)NC(=S)NC1(C)CCS(=O)(=O)C1 (stereo not given) ?
LANA-H2A inh: inactive; HDAC3 inhib: inactive; Runt-SMMHC FRET: inactive; CaV13 FRET inh: inactive; RanGTP-Imp inh: inconclusive; Runt-CBFb FRET: inactive

Results for CCCn1nc(NC(=O)c2ccncc2)c2cc3ccccc3nc21 ?
LANA-H2A inh: inactive; HDAC3 inhib: inactive; Runt-SMMHC FRET: inactive; CaV13 FRET inh: inactive; RanGTP-Imp inh: inactive; Runt-CBFb FRET: inactive
